Reference: ChEMBL document CHEMBL1137748, “Design, synthesis and characterization of novel 2-(2,4-disubstituted-thiazole-5-yl)-3-aryl-3H-quinazoline-4-one derivatives as inhibitors of NF-kappaB and AP-1 mediated transcription activation and as potential anti-inflammatory agents” (Eur J Med Chem, 2009)

Key:
[1] = system: Rattus norvegicus; assay: Antiinflammatory activity in Sprague-Dawley rat assessed as protection against carrageenan-induced paw edema at 50 mg/kg, po administered 1 hr before carrageenan challenge measured after 3 hrs relative to control; type: functional
Method in brief: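 Sprague-Dawley rats of either sex, 150–250 g, fasted 18 h, n = 4 per group, each group run against a vehicle control. Dosed orally at 50 mg/kg in freshly made 0.2% agar suspension. One hour later, 0.1 ml of 1% carrageenan in saline was injected subplantar into the right hind paw. Paw volume was read by plethysmometer at 3 h. % protection = (control − test)/control × 100.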

[2] = target: Transcription factor Jun (Homo sapiens) (UniProt P05412); assay: Inhibition of AP1 expressed in HEK293 cells assessed as inhibition of PMA-induced transcriptional activation at 10 uM treated 24 hrs before PMA challenge measured after 20 to 24 hrs by luciferase assay relative to control
[3] = system: HEK293; assay: Inhibition of NF-kappaB expressed in HEK293 cells assessed as inhibition of TNF-alpha-induced transcriptional activation at 10 uM treated 24 hrs before TNFalpha challenge measured after 20 to 24 hrs by luciferase assay relative to control; type: cell-based
Method in brief: (§1)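 HEK/NF-κB cells stably carrying an NF-κB response element driving luciferase. Plated at 5×10^4 cells/well and held 24 h at 37 °C, 5% CO2. Compounds in 0.1% DMSO were added to replicate wells for 24 h, then TNF-α was added and cells were incubated 20–24 h. Bright-Glo lysis/substrate was added and luminescence read. The replicate mean was normalized to the maximal control.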

[4] = Inhibition of NF-kappaB expressed in HEK293 cells assessed as inhibition of TNF-alpha-induced transcriptional activation treated 24 hrs before TNFalpha challenge measured after 20 to 24 hrs by luciferase assay; type: cell-based; method in brief: as §1

Transcription factor Jun (Homo sapiens), sequence (P05412 whole entry): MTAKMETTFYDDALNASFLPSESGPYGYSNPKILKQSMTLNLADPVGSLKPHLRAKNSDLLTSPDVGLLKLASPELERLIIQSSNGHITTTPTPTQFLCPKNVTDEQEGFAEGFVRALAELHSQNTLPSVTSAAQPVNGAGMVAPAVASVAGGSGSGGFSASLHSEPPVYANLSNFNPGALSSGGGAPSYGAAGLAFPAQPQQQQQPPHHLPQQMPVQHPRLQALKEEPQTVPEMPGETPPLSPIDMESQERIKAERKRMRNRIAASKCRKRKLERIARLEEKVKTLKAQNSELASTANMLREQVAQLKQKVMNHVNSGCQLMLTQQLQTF

SMILES	inhibition [2]	Activity [1]	inhibition [3]	IC50 [4]
COc1ccccc1-n1c(-c2sc(Nc3ccc(Cl)cc3)nc2C)nc2ccccc2c1=O	–	27%	–	–
CNc1nc(-c2ccccc2)c(-c2nc3ccccc3c(=O)n2-c2ccc(C(C)=O)cc2)s1	15%	–	4%	–
CC(=O)c1ccc(-n2c(-c3sc(Nc4ccc(Cl)cc4)nc3C)nc3ccccc3c2=O)cc1	2%	13%	0%	–
CNc1nc(C)c(-c2nc3ccccc3c(=O)n2-c2ccc(Cl)cc2)s1	82%	71%	93%	3.3 µM
CNc1nc(C)c(-c2nc3ccccc3c(=O)n2-c2cccc(C)c2)s1	20%	–	10%	–
CNc1nc(C)c(-c2nc3ccccc3c(=O)n2-c2ccc(C(C)=O)cc2)s1	0%	42%	71%	5.5 µM
Cc1nc(Nc2ccc(Cl)cc2)sc1-c1nc2ccccc2c(=O)n1-c1ccc(Cl)cc1	84%	38%	96%	3.3 µM
CNc1nc(C)c(-c2nc3ccccc3c(=O)n2-c2ccccc2C)s1	67%	35%	16%	–
Nc1nc(Nc2ccc(Cl)cc2)sc1-c1nc2ccccc2c(=O)n1-c1ccc(Cl)cc1	0%	37%	0%	–
Cc1cccc(-n2c(-c3sc(Nc4ccc(Cl)cc4)nc3C)nc3ccccc3c2=O)c1	39%	–	2%	–
Cc1nc(Nc2ccc(Cl)cc2)sc1-c1nc2ccccc2c(=O)n1-c1ccccc1Cl	21%	58%	60%	–
Cc1ccccc1-n1c(-c2sc(Nc3ccc(Cl)cc3)nc2C)nc2ccccc2c1=O	–	45%	–	–
Cc1nc(Nc2ccccc2)sc1-c1nc2ccccc2c(=O)n1-c1ccccc1Cl	21%	–	6%	–
CC(=O)c1ccc(-n2c(-c3sc(Nc4ccc(Cl)cc4)nc3N)nc3ccccc3c2=O)cc1	2%	53%	12%	–
COc1ccc(-n2c(-c3sc(Nc4ccc(Cl)cc4)nc3C)nc3ccccc3c2=O)cc1	0%	5%	0%	–
Cc1ccccc1-n1c(-c2sc(Nc3ccccc3)nc2C)nc2ccccc2c1=O	60%	42%	21%	–
CC(=O)c1ccc(-n2c(-c3sc(Nc4ccccc4)nc3C)nc3ccccc3c2=O)cc1	7%	–	15%	–

Further lines, with some results ahead:

inhibition [2]	SMILES	Activity [1]	inhibition [3]	IC50 [4]
9%	Cc1nc(Nc2ccccc2)sc1-c1nc2ccccc2c(=O)n1-c1ccc(Cl)cc1	72%	79%	5.5 µM
27%	O=c1c2ccccc2nc(-c2sc(Nc3ccc(Cl)cc3)nc2-c2ccccc2)n1-c1ccccc1	–	0%	–
0%	O=c1c2ccccc2nc(-c2sc(Nc3ccc(Cl)cc3)nc2-c2ccccc2)n1-c1ccccc1Cl	61%	24%	–
32%	Cc1ccccc1-n1c(-c2sc(Nc3ccc(Cl)cc3)nc2-c2ccccc2)nc2ccccc2c1=O	51%	27%	–
0%	Cc1nc(Nc2ccc(Cl)cc2)sc1-c1nc2ccccc2c(=O)n1-c1ccccc1	4%	0%	–
16%	Cc1nc(Nc2ccccc2)sc1-c1nc2ccccc2c(=O)n1-c1ccccc1	12%	25%	–
0%	Cc1ccc(Nc2nc(-c3ccccc3)c(-c3nc4ccccc4c(=O)n3-c3ccc(Cl)cc3)s2)cc1	–	0%	–
31%	CC(=O)c1ccc(-n2c(-c3sc(Nc4ccc(Cl)cc4)nc3-c3ccccc3)nc3ccccc3c2=O)cc1	23%	0%	–
2%	Cc1ccc(-n2c(-c3sc(Nc4ccc(Cl)cc4)nc3C)nc3ccccc3c2=O)cc1	37%	12%	–
